Test results from ChEMBL document CHEMBL4689842, “EUbOPEN Chemogenomics Library wave 1” (2021).

Tested on: Fibroblast
Test: Multiplex assay against human fibroblast
Assay type: toxicity, cell-based
How it was run: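 Values for tubulin, mitochondrial-mass and membrane-permeability phenotypes are per cents of cells with healthy nuclei. These cells were identified by CellPathfinder machine-learning gating of live cells that had been stained at seeding with Hoechst33342, BioTracker Green Microtubule Cytoskeleton Dye, MitoTracker Red and Annexin V Alexa Fluor 680 and imaged on a CQ1 microscope at 37°C and 5% CO2 after compound addition. The gating first set Hoechst high-intensity objects apart from normal cells, then split normal cells into healthy, pyknosed or fragmented nuclei, and pyknosed cells into mitotic or apoptotic.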

[1] = 12 h, 1 µM, compound concentration 1 uM, replicate 1
[2] = 12 h, 1 µM, compound concentration 1 uM, replicate 2
[3] = 12 h, 10 µM, compound concentration 10 uM, replicate 1
[4] = 12 h, 10 µM, compound concentration 10 uM, replicate 2
[5] = 24 h, 1 µM, compound concentration 1 uM, replicate 1
[6] = 24 h, 1 µM, compound concentration 1 uM, replicate 2
[7] = 24 h, 10 µM, compound concentration 10 uM, replicate 1
[8] = 24 h, 10 µM, compound concentration 10 uM, replicate 2
[9] = 48 h, 1 µM, compound concentration 1 uM, replicate 1
[10] = 48 h, 1 µM, compound concentration 1 uM, replicate 2
[11] = 48 h, 10 µM, compound concentration 10 uM, replicate 1
[12] = 48 h, 10 µM, compound concentration 10 uM, replicate 2

SMILES: CN(C)CC#Cc1ccc(OCCCc2sc(N3CCc4cccc(C(=O)Nc5nc6ccccc6s5)c4C3)nc2C(=O)O)c(F)c1 [A-1155463]
- Population Apoptotic (%) [1]: 74%
- Population Fragmented Nuclei (%) [1]: 27%
- Population Healthy Nuclei (%) [1]: 44%
- Population Hoechst High Intensity Objects (%) [1]: 12%
- Population Membrane Permeable-Phenotype (%) [1]: 30%
- Population Mitochondria Different-Phenotype (%) [1]: 9%
- Population Mitotic Cells (%) [1]: 25%
- Population Normal (%) [1]: 87%
- Population Pyknosed Nuclei (%) [1]: 27%
- Population Tubulin-Different-Phenotype (%) [1]: 46%
- Total Cell Count [1]: 111
- Population Apoptotic (%) [2]: 66%
- Population Fragmented Nuclei (%) [2]: 39%
- Population Healthy Nuclei (%) [2]: 53%
- Population Hoechst High Intensity Objects (%) [2]: 4%
- Population Membrane Permeable-Phenotype (%) [2]: 13%
- Population Mitochondria Different-Phenotype (%) [2]: 31%
- Population Mitotic Cells (%) [2]: 33%
- Population Normal (%) [2]: 95%
- Population Pyknosed Nuclei (%) [2]: 7%
- Population Tubulin-Different-Phenotype (%) [2]: 27%
- Total Cell Count [2]: 86
- Population Apoptotic (%) [3]: 63%
- Population Fragmented Nuclei (%) [3]: 24%
- Population Healthy Nuclei (%) [3]: 41%
- Population Hoechst High Intensity Objects (%) [3]: 11%
- Population Membrane Permeable-Phenotype (%) [3]: 42%
- Population Mitochondria Different-Phenotype (%) [3]: 4%
- Population Mitotic Cells (%) [3]: 36%
- Population Normal (%) [3]: 88%
- Population Pyknosed Nuclei (%) [3]: 33%
- Population Tubulin-Different-Phenotype (%) [3]: 74%
- Total Cell Count [3]: 173
- Population Apoptotic (%) [4]: 86%
- Population Fragmented Nuclei (%) [4]: 33%
- Population Healthy Nuclei (%) [4]: 42%
- Population Hoechst High Intensity Objects (%) [4]: 5%
- Population Membrane Permeable-Phenotype (%) [4]: 24%
- Population Mitochondria Different-Phenotype (%) [4]: 16%
- Population Mitotic Cells (%) [4]: 13%
- Population Normal (%) [4]: 94%
- Population Pyknosed Nuclei (%) [4]: 23%
- Population Tubulin-Different-Phenotype (%) [4]: 25%
- Total Cell Count [4]: 133
- Population Apoptotic (%) [5]: 62%
- Population Fragmented Nuclei (%) [5]: 30%
- Population Healthy Nuclei (%) [5]: 33%
- Population Hoechst High Intensity Objects (%) [5]: 11%
- Population Membrane Permeable-Phenotype (%) [5]: 37%
- Population Mitochondria Different-Phenotype (%) [5]: 7%
- Population Mitotic Cells (%) [5]: 37%
- Population Normal (%) [5]: 88%
- Population Pyknosed Nuclei (%) [5]: 36%
- Population Tubulin-Different-Phenotype (%) [5]: 50%
- Total Cell Count [5]: 134
- Population Apoptotic (%) [6]: 50%
- Population Fragmented Nuclei (%) [6]: 36%
- Population Healthy Nuclei (%) [6]: 54%
- Population Hoechst High Intensity Objects (%) [6]: 7%
- Population Membrane Permeable-Phenotype (%) [6]: 13%
- Population Mitochondria Different-Phenotype (%) [6]: 32%
- Population Mitotic Cells (%) [6]: 50%
- Population Normal (%) [6]: 92%
- Population Pyknosed Nuclei (%) [6]: 9%
- Population Tubulin-Different-Phenotype (%) [6]: 28%
- Total Cell Count [6]: 92
- Population Apoptotic (%) [7]: 71%
- Population Fragmented Nuclei (%) [7]: 27%
- Population Healthy Nuclei (%) [7]: 50%
- Population Hoechst High Intensity Objects (%) [7]: 9%
- Population Membrane Permeable-Phenotype (%) [7]: 44%
- Population Mitochondria Different-Phenotype (%) [7]: 2%
- Population Mitotic Cells (%) [7]: 28%
- Population Normal (%) [7]: 90%
- Population Tubulin-Different-Phenotype (%) [7]: 76%
- Total Cell Count [7]: 170
- Population Apoptotic (%) [8]: 81%
- Population Fragmented Nuclei (%) [8]: 32%
- Population Healthy Nuclei (%) [8]: 45%
- Population Hoechst High Intensity Objects (%) [8]: 10%
- Population Membrane Permeable-Phenotype (%) [8]: 20%
- Population Mitochondria Different-Phenotype (%) [8]: 14%
- Population Mitotic Cells (%) [8]: 18%
- Population Normal (%) [8]: 89%
- Population Pyknosed Nuclei (%) [8]: 22%
- Population Tubulin-Different-Phenotype (%) [8]: 21%
- Total Cell Count [8]: 135
- Population Apoptotic (%) [9]: 68%
- Population Fragmented Nuclei (%) [9]: 31%
- Population Healthy Nuclei (%) [9]: 34%
- Population Hoechst High Intensity Objects (%) [9]: 18%
- Population Membrane Permeable-Phenotype (%) [9]: 20%
- Population Mitochondria Different-Phenotype (%) [9]: 3%
- Population Mitotic Cells (%) [9]: 31%
- Population Normal (%) [9]: 81%
- Population Pyknosed Nuclei (%) [9]: 33%
- Population Tubulin-Different-Phenotype (%) [9]: 56%
- Total Cell Count [9]: 106
- Population Apoptotic (%) [10]: 80%
- Population Fragmented Nuclei (%) [10]: 35%
- Population Healthy Nuclei (%) [10]: 53%
- Population Hoechst High Intensity Objects (%) [10]: 11%
- Population Membrane Permeable-Phenotype (%) [10]: 28%
- Population Mitochondria Different-Phenotype (%) [10]: 6%
- Population Mitotic Cells (%) [10]: 20%
- Population Normal (%) [10]: 88%
- Population Pyknosed Nuclei (%) [10]: 10%
- Population Tubulin-Different-Phenotype (%) [10]: 44%
- Total Cell Count [10]: 105
- Population Apoptotic (%) [11]: 66%
- Population Fragmented Nuclei (%) [11]: 38%
- Population Healthy Nuclei (%) [11]: 39%
- Population Hoechst High Intensity Objects (%) [11]: 10%
- Population Membrane Permeable-Phenotype (%) [11]: 50%
- Population Mitochondria Different-Phenotype (%) [11]: 10%
- Population Mitotic Cells (%) [11]: 33%
- Population Normal (%) [11]: 89%
- Population Pyknosed Nuclei (%) [11]: 22%
- Population Tubulin-Different-Phenotype (%) [11]: 81%
- Total Cell Count [11]: 135
- Population Apoptotic (%) [12]: 95%
- Population Fragmented Nuclei (%) [12]: 25%
- Population Healthy Nuclei (%) [12]: 57%
- Population Hoechst High Intensity Objects (%) [12]: 14%
- Population Membrane Permeable-Phenotype (%) [12]: 35%
- Population Mitochondria Different-Phenotype (%) [12]: 9%
- Population Mitotic Cells (%) [12]: 4%
- Population Normal (%) [12]: 85%
- Population Pyknosed Nuclei (%) [12]: 17%
- Population Tubulin-Different-Phenotype (%) [12]: 74%
- Total Cell Count [12]: 145
